Paper PMC4090259 (Stem cell research, 2014)
Like-named read-outs stand apart in the source and are kept apart here. Blank lines part the entries; values can stand above or below the compound they belong to.

Tests used:
[1] = test system: ReNcell CX neural progenitor cell line; settings: cited from earlier work
[2] = test system: various cancer cell lines; settings: literature values for various cancer cell lines; ref Chauffert & Dimanche-Boitrel 1998; Lee et al. 2008; Meli et al. 2012; cited from earlier work
ReNcell VM cells [3] = assay type: cell-based, human
ReNcell VM cells [4] = test: Cytotoxicity in 2D ReNcell VM cultures, 96-well plate format; assay type: cell-based; settings: Homo sapiens
Outline: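 Human neural stem cells seeded at 5,000 cells/well and left to attach for at least 5 h. Doses made by 4-fold serial dilution from the highest dose, each holding 0.5% DMSO vehicle. Viability read by MTT: 2.5 mg/ml MTT solution added, 3 h under culture conditions, supernatant removed, formazan dissolved in DMSO, absorbance at 590 nm with 690 nm reference.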

Hep3B = settings: when P450 metabolism was absent; ref Lee et al. 2008; cited from earlier work
[5] = test system: ReNcell VM differentiated progeny (astrocytic phenotype); assay type: cell-based, human

Structure (SMILES): O=c1[nH]cc(F)c(=O)[nH]1 [5-Fluorouracil, 5-fluorouracil]
effect on proliferation and viability ([1]; non-differentiated, 2D well plate, after 24 h of incubation with the drug, ref Breier et al. 2008a): inhibited proliferation without affecting viability
IC50 [2]: 1 to 85 µM

IC50 (ReNcell VM cells [3]; Homo sapiens, ReNcell VM): 2400 µM
Structure (SMILES): CC(=O)Nc1ccc(O)cc1 [Acetaminophen, acetaminophen]
viability of the cells below the hepatotoxic range of concentrations (ReNcell VM cells [3]; hNSC line, concentrations below ~0.2 – 1 mM): remains unaffected
IC50 (ReNcell VM cells [4]): 1760 µM
toxicity (Hep3B): non-toxic
viability of the cells below the hepatotoxic range of concentrations ([5]; differentiated progeny, concentrations below ~0.2 – 1 mM): remains unaffected

Structure (SMILES): [Cl][Cd][Cl] [CdCl, cadmium chloride hydrate]
IC50 (ReNcell VM cells [3]; Non-differentiated, 3D alginate microarray, 24 h exposure + 48 h in medium): 7.36 µM

IC50 (ReNcell VM cells [3]; Homo sapiens, ReNcell VM): 2000 µM
IC50 ([5]; Homo sapiens, ReNcell VM): 60 µM
Structure (SMILES): C[C@@H]1C[C@H]2[C@@H]3CCC4=CC(=O)C=C[C@]4(C)[C@@]3(F)[C@@H](O)C[C@]2(C)[C@@]1(O)C(=O)CO [Dexamethasone, dexamethasone]
effect on viability ([1]; concentrations of up to 100 μM, ref Breier et al. 2008b): negligible effect on viability
IC50 (ReNcell VM cells [4]): 215 µM
